Source: ChEMBL document CHEMBL1255409, “In vitro activity of ceftaroline against 623 diverse strains of anaerobic bacteria” (2010)
In brackets after ≈: the same amount, converted by molar mass.

How the values were obtained:
[1] = tested on: Bacteroides fragilis; test: Antimicrobial activity against Bacteroides fragilis under anaerobic conditions after 44 hrs by CLSI-M11-47 protocol based agar dilution method; type: functional
How it was run: (§1)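 Reference agar dilution per CLSI M11-A7 with plates made on test day. Clinical isolates were stored at −70°C in 20% skim milk, subcultured twice, and 48-h cell paste was suspended in brucella broth to 0.5 McFarland. About 10^5 CFU/spot was applied with a Steers replicator. Plates were incubated 44 h at 37°C anaerobically. MIC was the lowest concentration giving complete inhibition or marked growth reduction versus the drug-free control.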

[2] = tested on: Bacteroides caccae; test: Antimicrobial activity against Bacteroides caccae under anaerobic conditions after 44 hrs by CLSI-M11-47 protocol based agar dilution method; type: functional; how it was run: as §1
[3] = tested on: Parabacteroides distasonis; test: Antimicrobial activity against Bacteroides distasonis under anaerobic conditions after 44 hrs by CLSI-M11-47 protocol based agar dilution method; type: functional; how it was run: as §1
[4] = tested on: Bacteroides uniformis; test: Antimicrobial activity against Bacteroides uniformis under anaerobic conditions after 44 hrs by CLSI-M11-47 protocol based agar dilution method; type: functional; how it was run: as §1
[5] = tested on: Fusobacterium mortiferum; test: Antimicrobial activity against Fusobacterium mortiferum under anaerobic conditions after 44 hrs by CLSI-M11-47 protocol based agar dilution method; type: functional; how it was run: as §1
[6] = tested on: Fusobacterium varium; test: Antimicrobial activity against Fusobacterium varium under anaerobic conditions after 44 hrs by CLSI-M11-47 protocol based agar dilution method; type: functional
How it was run: (§2)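 Clinical isolates were stored at −70°C in 20% skim milk and identified phenotypically or by partial 16S rRNA sequencing. Each strain was subcultured twice from frozen stock. Cell paste from 48-h cultures was suspended in brucella broth to a 0.5 McFarland standard. About 10^5 CFU per spot were applied by Steers replicator to agar dilution plates prepared on the day of testing. Plates were incubated 44 h at 37°C in an anaerobic chamber. MIC was taken as the lowest concentration giving complete inhibition or marked reduction of growth versus the drug-free control.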

[7] = tested on: Veillonella; test: Antimicrobial activity against Veillonella spp. under anaerobic conditions after 44 hrs by CLSI-M11-47 protocol based agar dilution method; type: functional; how it was run: as §2
[8] = tested on: Anaerococcus prevotii; test: Antimicrobial activity against Anaerococcus prevotii under anaerobic conditions after 44 hrs by CLSI-M11-47 protocol based agar dilution method; type: functional; how it was run: as §1
[9] = tested on: Parvimonas micra; test: Antimicrobial activity against Parvimonas micra under anaerobic conditions after 44 hrs by CLSI-M11-47 protocol based agar dilution method; type: functional; how it was run: as §2
[10] = tested on: Peptostreptococcus anaerobius; test: Antimicrobial activity against Peptostreptococcus anaerobius under anaerobic conditions after 44 hrs by CLSI-M11-47 protocol based agar dilution method; type: functional; how it was run: as §2
[11] = tested on: Peptostreptococcus stomatis; test: Antimicrobial activity against Peptostreptococcus stomatis under anaerobic conditions after 44 hrs by CLSI-M11-47 protocol based agar dilution method; type: functional; how it was run: as §2
[12] = tested on: Anaerococcus lactolyticus; test: Antimicrobial activity against Anaerococcus lactolyticus under anaerobic conditions after 44 hrs by CLSI-M11-47 protocol based agar dilution method; type: functional; how it was run: as §1
[13] = tested on: Anaerococcus murdochii; test: Antimicrobial activity against Anaerococcus murdochii under anaerobic conditions after 44 hrs by CLSI-M11-47 protocol based agar dilution method; type: functional; how it was run: as §1
[14] = tested on: Anaerococcus octavius; test: Antimicrobial activity against Anaerococcus octavius under anaerobic conditions after 44 hrs by CLSI-M11-47 protocol based agar dilution method; type: functional; how it was run: as §1
[15] = tested on: Anaerococcus; test: Antimicrobial activity against Anaerococcus sp. under anaerobic conditions after 44 hrs by CLSI-M11-47 protocol based agar dilution method; type: functional; how it was run: as §1
[16] = tested on: Gemella morbillorum; test: Antimicrobial activity against Gemella morbillorum under anaerobic conditions after 44 hrs by CLSI-M11-47 protocol based agar dilution method; type: functional; how it was run: as §2
[17] = tested on: Peptoniphilus lacrimalis; test: Antimicrobial activity against Peptoniphilus lacrimalis under anaerobic conditions after 44 hrs by CLSI-M11-47 protocol based agar dilution method; type: functional; how it was run: as §2
[18] = tested on: Actinomyces israelii; test: Antimicrobial activity against Actinomyces israelii under anaerobic conditions after 44 hrs by CLSI-M11-47 protocol based agar dilution method; type: functional; how it was run: as §1
[19] = tested on: Schaalia meyeri; test: Antimicrobial activity against Actinomyces meyeri under anaerobic conditions after 44 hrs by CLSI-M11-47 protocol based agar dilution method; type: functional; how it was run: as §1
[20] = tested on: Actinomyces neuii subsp. anitratus; test: Antimicrobial activity against Actinomyces neuii subsp. anitratus under anaerobic conditions after 44 hrs by CLSI-M11-47 protocol based agar dilution method; type: functional, Winkia neuii subsp. anitrata; details: Winkia neuii; how it was run: as §1
[21] = tested on: Propionibacterium avidum; test: Antimicrobial activity against Propionibacterium avidum under anaerobic conditions after 44 hrs by CLSI-M11-47 protocol based agar dilution method; type: functional; details: Cutibacterium avidum; how it was run: as §2
[22] = tested on: Eggerthella lenta; test: Antimicrobial activity against Eggerthella lenta under anaerobic conditions after 44 hrs by CLSI-M11-47 protocol based agar dilution method; type: functional; how it was run: as §1
[23] = tested on: Eubacterium saburreum; test: Antimicrobial activity against Eubacterium saburreum under anaerobic conditions after 44 hrs by CLSI-M11-47 protocol based agar dilution method; type: functional; details: Lachnoanaerobaculum saburreum; how it was run: as §1
[24] = tested on: Mogibacterium timidum; test: Antimicrobial activity against Mogibacterium timidum under anaerobic conditions after 44 hrs by CLSI-M11-47 protocol based agar dilution method; type: functional; how it was run: as §2
[25] = tested on: Lacticaseibacillus casei; test: Antimicrobial activity against Lactobacillus casei under anaerobic conditions after 44 hrs by CLSI-M11-47 protocol based agar dilution method; type: functional; how it was run: as §2
[26] = tested on: Clostridium bolteae; test: Antimicrobial activity against Clostridium bolteae under anaerobic conditions after 44 hrs by CLSI-M11-47 protocol based agar dilution method; type: functional; details: Enterocloster bolteae; how it was run: as §1
[27] = tested on: Paraclostridium bifermentans; test: Antimicrobial activity against Clostridium bifermentans under anaerobic conditions after 44 hrs by CLSI-M11-47 protocol based agar dilution method; type: functional; how it was run: as §1
[28] = tested on: Clostridium butyricum; test: Antimicrobial activity against Clostridium butyricum under anaerobic conditions after 44 hrs by CLSI-M11-47 protocol based agar dilution method; type: functional
[29] = tested on: Clostridium celerecrescens; test: Antimicrobial activity against Clostridium celerecrescens under anaerobic conditions after 44 hrs by CLSI-M11-47 protocol based agar dilution method; type: functional; details: Lacrimispora celerecrescens; how it was run: as §1
[30] = tested on: Clostridium hylemonae; test: Antimicrobial activity against Clostridium hylemonae under anaerobic conditions after 44 hrs by CLSI-M11-47 protocol based agar dilution method; type: functional; how it was run: as §1
[31] = tested on: Clostridium subterminale; test: Antimicrobial activity against Clostridium subterminale under anaerobic conditions after 44 hrs by CLSI-M11-47 protocol based agar dilution method; type: functional; how it was run: as §1
[32] = tested on: Clostridium symbiosum; test: Antimicrobial activity against Clostridium symbiosum under anaerobic conditions after 44 hrs by CLSI-M11-47 protocol based agar dilution method; type: functional; how it was run: as §1

Q: Which results are given for CO/N=C(\C(=O)N[C@@H]1C(=O)N2C(C(=O)O)=C(CSc3nc(=O)c(O)nn3C)CS[C@H]12)c1csc(N)n1 [CEFTRIAXONE]?
A: MIC50 [1]: 32 µg/mL (≈ 57.7 µM); MIC90 [1]: 64 µg/mL (≈ 115 µM); MIC50 [2]: > 64 µg/mL; MIC90 [2]: > 64 µg/mL; MIC50 [3]: > 64 µg/mL; MIC90 [3]: > 64 µg/mL; MIC50 [4]: > 64 µg/mL; MIC90 [4]: > 64 µg/mL; MIC50 [5]: > 64 µg/mL; MIC90 [5]: > 64 µg/mL; MIC50 [6]: 1 µg/mL (≈ 1.8 µM); MIC90 [6]: 8 µg/mL (≈ 14.4 µM); MIC50 [7]: 4 µg/mL (≈ 7.21 µM); MIC90 [7]: 8 µg/mL (≈ 14.4 µM); MIC50 [8]: 0.25 µg/mL (≈ 0.451 µM); MIC90 [8]: 0.5 µg/mL (≈ 0.902 µM); MIC50 [9]: 0.5 µg/mL (≈ 0.902 µM); MIC90 [9]: 1 µg/mL (≈ 1.8 µM); MIC50 [10]: 2 µg/mL (≈ 3.61 µM); MIC90 [10]: 8 µg/mL (≈ 14.4 µM); MIC50 [11]: 2 µg/mL (≈ 3.61 µM); MIC90 [11]: 8 µg/mL (≈ 14.4 µM); MIC50 [12]: 0.25 µg/mL (≈ 0.451 µM); MIC90 [12]: 16 µg/mL (≈ 28.9 µM); MIC50 [13]: 0.25 µg/mL (≈ 0.451 µM); MIC90 [13]: 16 µg/mL (≈ 28.9 µM); MIC50 [14]: 0.25 µg/mL (≈ 0.451 µM); MIC90 [14]: 16 µg/mL (≈ 28.9 µM); MIC50 [15]: 0.25 µg/mL (≈ 0.451 µM); MIC90 [15]: 16 µg/mL (≈ 28.9 µM); MIC50 [16]: 0.25 µg/mL (≈ 0.451 µM); MIC90 [16]: 16 µg/mL (≈ 28.9 µM); MIC50 [17]: 0.25 µg/mL (≈ 0.451 µM); MIC90 [17]: 16 µg/mL (≈ 28.9 µM); MIC50 [18]: 0.125 µg/mL (≈ 0.225 µM); MIC90 [18]: 0.5 µg/mL (≈ 0.902 µM); MIC50 [19]: 0.125 µg/mL (≈ 0.225 µM); MIC90 [19]: 0.5 µg/mL (≈ 0.902 µM); MIC50 [20]: 0.125 µg/mL (≈ 0.225 µM); MIC90 [20]: 0.5 µg/mL (≈ 0.902 µM); MIC50 [21]: 0.25 µg/mL (≈ 0.451 µM); MIC90 [21]: 0.5 µg/mL (≈ 0.902 µM); MIC50 [22]: > 64 µg/mL; MIC90 [22]: > 64 µg/mL; MIC50 [23]: 0.5 µg/mL (≈ 0.902 µM); MIC90 [23]: 2 µg/mL (≈ 3.61 µM); MIC50 [24]: 0.5 µg/mL (≈ 0.902 µM); MIC90 [24]: 2 µg/mL (≈ 3.61 µM); MIC50 [25]: 32 µg/mL (≈ 57.7 µM); MIC90 [25]: 64 µg/mL (≈ 115 µM); MIC50 [26]: 4 µg/mL (≈ 7.21 µM); MIC90 [26]: 32 µg/mL (≈ 57.7 µM); MIC50 [27]: 2 µg/mL (≈ 3.61 µM); MIC90 [27]: 64 µg/mL (≈ 115 µM); MIC50 [28]: 2 µg/mL (≈ 3.61 µM); MIC90 [28]: 64 µg/mL (≈ 115 µM); MIC50 [29]: 2 µg/mL (≈ 3.61 µM); MIC90 [29]: 64 µg/mL (≈ 115 µM); MIC50 [30]: 2 µg/mL (≈ 3.61 µM); MIC90 [30]: 64 µg/mL (≈ 115 µM); MIC50 [31]: 2 µg/mL (≈ 3.61 µM); MIC90 [31]: 64 µg/mL (≈ 115 µM); MIC50 [32]: 2 µg/mL (≈ 3.61 µM); MIC90 [32]: 64 µg/mL (≈ 115 µM)
